ChEMBL document CHEMBL2385053, “Novel isoquinoline derivatives as antimicrobial agents” (2013)

How the values were obtained:
Escherichia coli [1] = experiment: Bactericidal activity against Escherichia coli CECT 100 at 0.2 mg/disk after 24 hrs by paper disk-agar diffusion method relative to control; format: functional
Escherichia coli [2] = experiment: Bactericidal activity against Escherichia coli CECT 100 at 0.2 mg/disk after 24 hrs by paper disk-agar diffusion method; format: functional
Summary of the method: (§1)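 Each bacterial strain was taken from a 24-h culture on solid medium, reactivated in Nutrient Broth, and grown a further 24 h at 28 or 37 °C depending on the strain. 1 mL of suspension was mixed with 15 mL Plate Count Agar. Four 0.5 cm paper disks (0.2 mg/disk) were placed on the set agar. Controls were vehicle-only disks and tetracycline. Plates were incubated 24 h, dark, 28 or 37 °C. The inhibition zone was read in mm as the mean ± SE of three independent experiments.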

[3] = system: Pectobacterium carotovorum; experiment: Bactericidal activity against Erwinia carotovora CECT 225 at 0.2 mg/disk after 24 hrs by paper disk-agar diffusion method; format: functional; summary of the method: as §1
Escherichia coli [4] = experiment: Bactericidal activity against Escherichia coli CECT 405 at 0.2 mg/disk after 24 hrs by paper disk-agar diffusion method; format: functional; summary of the method: as §1
Salmonella typhi [5] = experiment: Bactericidal activity against Salmonella typhi CECT 409 at 0.2 mg/disk after 24 hrs by paper disk-agar diffusion method; format: functional, Salmonella enterica subsp. enterica serovar Typhi
Summary of the method: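 Paper disk-agar diffusion, run in triplicate. 24-h culture reactivated in nutrient broth and grown a further 24 h at 28 or 37 °C by species. 1 mL suspension mixed into 15 mL plate count agar. Four 0.5 cm disks placed per plate, incubated 24 h in the dark. Inhibition zone (mm) reported as mean ± SE of three independent experiments; vehicle disks as negative control.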

Enterococcus faecalis = experiment: Bactericidal activity against Enterococcus faecalis CECT 481 at 0.2 mg/disk after 24 hrs by paper disk-agar diffusion method; format: functional; summary of the method: as §1
Staphylococcus aureus = experiment: Bactericidal activity against Staphylococcus aureus CECT 86 at 0.2 mg/disk after 24 hrs by paper disk-agar diffusion method; format: functional; summary of the method: as §1
Bacillus cereus = experiment: Bactericidal activity against Bacillus cereus CECT 148 at 0.2 mg/disk after 24 hrs by paper disk-agar diffusion method; format: functional; summary of the method: as §1
Aspergillus parasiticus = experiment: Fungicidal activity against Aspergillus parasiticus CECT 2681 at 0.2 mg/disk after 72 hrs by paper disk-agar diffusion method; format: functional
Summary of the method: (§2)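 Fungi were grown on potato dextrose agar (PDA) for 7 days at 28 °C. Conidia were suspended to ~10⁶/mL in 0.05% Tween 80 in sterile water, and 1 mL was mixed into 15 mL PDA. Four 0.5 cm paper disks (0.2 mg/disk) were placed on the set agar. Controls were vehicle-only disks and benomyl at species-dependent doses. The inhibition zone was read in mm at 72 h as the mean ± SE of three independent experiments.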

[6] = system: Phytophthora citrophthora; experiment: Fungicidal activity against Phytophthora citrophthora CECT 2353 at 0.2 mg/disk after 72 hrs by paper disk-agar diffusion method; format: functional; summary of the method: as §2
Trichoderma viride = experiment: Fungicidal activity against Trichoderma viride CECT 2423 at 0.2 mg/disk after 72 hrs by paper disk-agar diffusion method; format: functional; summary of the method: as §2
Geotrichum candidum = experiment: Fungicidal activity against Geotrichum candidum CCM 245 at 0.2 mg/disk after 72 hrs by paper disk-agar diffusion method; format: functional; summary of the method: as §2
Fusarium culmorum = experiment: Fungicidal activity against Fusarium culmorum CCM 172 at 0.2 mg/disk after 72 hrs by paper disk-agar diffusion method; format: functional; summary of the method: as §2
Salmonella typhi [7] = experiment: Bactericidal activity against Salmonella typhi CECT 409 at 0.2 mg/disk after 24 hrs by paper disk-agar diffusion method relative to control; format: functional, Salmonella enterica subsp. enterica serovar Typhi
Escherichia coli [8] = experiment: Bactericidal activity against Escherichia coli CECT 405 at 0.2 mg/disk after 24 hrs by paper disk-agar diffusion method relative to control; format: functional

SMILES	Activity (Escherichia coli [1]) [%]	inhibition zone (IZ) (Escherichia coli [2]) [mm]	inhibition zone (IZ) [3] [mm]	inhibition zone (IZ) (Escherichia coli [4]) [mm]	inhibition zone (IZ) (Salmonella typhi [5]) [mm]	inhibition zone (IZ) (Enterococcus faecalis) [mm]	inhibition zone (IZ) (Staphylococcus aureus) [mm]	inhibition zone (IZ) (Bacillus cereus) [mm]	inhibition zone (IZ) (Aspergillus parasiticus) [mm]	inhibition zone (IZ) [6] [mm]	inhibition zone (IZ) (Trichoderma viride) [mm]	inhibition zone (IZ) (Geotrichum candidum) [mm]	inhibition zone (IZ) (Fusarium culmorum) [mm]	Activity (Salmonella typhi [7]) [%]	Activity (Escherichia coli [8]) [%]
COc1cc2c(cc1OC)C(CCCCCO)N(C)CC2 (centres undefined)	62	16	8	11.33	12.33	10.33	10.67	0	–	–	–	–	–	–	–
COc1cc2c(cc1OC)C(CCCCCOC(=O)c1ccccc1)N(C)CC2 (centres undefined)	–	11	12.17	9.83	9.67	9.83	10.67	10.83	0	0	7.25	6.75	7	–	–
COc1cc2c(cc1OC)C(CCCCCOC(=O)c1ccc(F)cc1)N(C)CC2 (centres undefined)	–	14	13.5	13.67	14.83	13.67	13.67	13	0	0	7	7	8	61	–
COc1cc2c(cc1OC)C(CCCCCOC(=O)c1ccc(Cl)cc1)N(C)CC2 (centres undefined)	–	13.67	12.67	11.5	–	11.67	12.67	13	0	10.33	9	12.33	6.67	–	–
COc1ccc(C(=O)OCCCCCC2c3cc(OC)c(OC)cc3CCN2C)cc1 (centres undefined)	–	10.83	10.33	11.33	–	11.33	11.33	10.33	0	0	5.5	7.33	5.5	–	–
COc1cc2c(cc1OC)C(CCCCCOC(=O)CCc1ccccc1)N(C)CC2 (centres undefined)	–	11.33	10.67	8.67	–	8.67	9.67	10.33	0	6.67	8	7.83	6.33	–	–
COc1cc2c(cc1OC)C(CCCCCOC(=O)CCc1ccc(Cl)cc1)N(C)CC2 (centres undefined)	–	8.67	11	9.17	8.17	8.33	8.67	11	0	8.5	9	8.5	9.5	–	–
COc1ccc(CCC(=O)OCCCCCC2c3cc(OC)c(OC)cc3CCN2C)cc1 (centres undefined)	–	7	11.33	7.33	8	7	7.83	8.5	0	0	6	5.75	6.5	–	–
COc1cc2c(cc1OC)C(CCCCCOC(=O)Nc1ccc(Cl)cc1)N(C)CC2 (centres undefined)	–	13.17	12.5	17.33	16.33	18	17.33	14.33	0	0	8.67	10.33	7.33	67	68
COc1cc2c(cc1OC)C(CCCCCOC(=O)NCCc1ccccc1)N(C)CC2 (centres undefined)	–	10.67	11	14	13.5	13.67	14	10.17	0	0	0	7.67	0	–	–
COc1cc2c(cc1OC)C(CCCCCOC(=O)NCCc1ccc(F)cc1)N(C)CC2 (centres undefined)	–	11.33	11.67	16	14.83	15	15.33	11.33	0	0	0	7.67	0	61	62
COc1cc2c(cc1OC)C(CCCCCOC(=O)NCCc1ccc(Cl)cc1)N(C)CC2 (centres undefined)	–	12.33	18.33	17.67	–	17	16.33	14.67	0	6.25	7	10	15	75	75
COc1ccc(CCNC(=O)OCCCCCC2c3cc(OC)c(OC)cc3CCN2C)cc1 (centres undefined)	–	10.67	17	13.33	–	11	9	12	0	0	0	7	0	–	–
CCCCC1=[N+](C)CCc2cc(OC)c(OC)cc21	–	0	7	7	6.75	7	7	7	–	–	–	–	–	–	–
CCCCC1c2cc(OC)c(OC)cc2CCN1C (centres undefined)	–	0	6	6	6.25	7	6	6	0	0	0	0	5.5	–	–
COC(=O)CCCCC1=[N+](C)CCc2cc(OC)c(OC)cc21	–	0	5.5	0	0	0	0	6.33	–	–	–	–	–	–	–
COC(=O)CCCCC1c2cc(OC)c(OC)cc2CCN1C (centres undefined)	–	5.83	0	0	0	0	5.5	6.33	–	–	–	–	–	–	–
CN(C)[C@@H]1C(O)=C(C(N)=O)C(=O)[C@@]2(O)C(O)=C3C(=O)c4c(O)cccc4[C@@](C)(O)[C@H]3C[C@@H]12 [TETRACYCLINE]	–	25.67	34.67	25.67	24.33	31.17	27	23.33	–	–	–	–	–	–	–
